Measured values from ChEMBL document CHEMBL1145490, “Beta-lactam resistance in Haemophilus parasuis Is mediated by plasmid pB1000 bearing blaROB-1” (2007).
Values after ≈ are worked out from the molar mass of the structure shown.

Key:
Format in all cases: functional
Haemophilus parasuis [1] = experiment: Antimicrobial activity against Haemophilus parasuis BB 1024; details: Glaesserella parasuis
Outline: (§1)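 H. parasuis isolates grown on chocolate agar and in Haemophilus test medium broth at 37°C under microaerophilic conditions (5% CO2). Susceptibility was profiled by disk diffusion and broth microdilution in Haemophilus test medium for fastidious bacteria, following a previously described method.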

Haemophilus parasuis [2] = experiment: Antimicrobial activity against Haemophilus parasuis BB 1025; details: Glaesserella parasuis; outline: as §1
Escherichia coli [3] = experiment: Antimicrobial activity against Escherichia coli
Escherichia coli [4] = experiment: Antimicrobial activity against Escherichia coli pB1000 expressing ROB1 beta lactamase
Haemophilus parasuis [5] = experiment: Antimicrobial activity against Haemophilus parasuis BB 1026; details: Glaesserella parasuis; outline: as §1
Haemophilus parasuis [6] = experiment: Antimicrobial activity against Haemophilus parasuis ATCC 19417; details: Glaesserella parasuis; outline: as §1
Haemophilus parasuis [7] = experiment: Antimicrobial activity against Haemophilus parasuis BB 1018; details: Glaesserella parasuis; outline: as §1
Haemophilus parasuis [8] = experiment: Antimicrobial activity against Haemophilus parasuis BB 1019; details: Glaesserella parasuis; outline: as §1
Haemophilus parasuis [9] = experiment: Antimicrobial activity against Haemophilus parasuis BB 1020; details: Glaesserella parasuis; outline: as §1
Haemophilus parasuis [10] = experiment: Antimicrobial activity against Haemophilus parasuis BB 1021; details: Glaesserella parasuis; outline: as §1
Haemophilus parasuis [11] = experiment: Antimicrobial activity against Haemophilus parasuis BB 1022; details: Glaesserella parasuis; outline: as §1
Haemophilus parasuis [12] = experiment: Antimicrobial activity against Haemophilus parasuis BB 1023; details: Glaesserella parasuis; outline: as §1

Compound | MIC (Haemophilus parasuis [1]) | MIC (Haemophilus parasuis [2]) | MIC (Escherichia coli [3]) | MIC (Escherichia coli [4]) | MIC (Haemophilus parasuis [5]) | MIC (Haemophilus parasuis [6]) | MIC (Haemophilus parasuis [7]) | MIC (Haemophilus parasuis [8]) | MIC (Haemophilus parasuis [9]) | MIC (Haemophilus parasuis [10]) | MIC (Haemophilus parasuis [11]) | MIC (Haemophilus parasuis [12])
CO/N=C(\C(=O)N[C@@H]1C(=O)N2C(C(=O)O)=C(COC(C)=O)CS[C@H]12)c1csc(N)n1 [CEFOTAXIME] | 0.06 mg/L (≈ 0.132 µM) | 0.06 mg/L (≈ 0.132 µM) | 0.06 mg/L (≈ 0.132 µM) | 0.06 mg/L (≈ 0.132 µM) | ≤ 0.03 mg/L | ≤ 0.03 mg/L | 0.06 mg/L (≈ 0.132 µM) | 0.06 mg/L (≈ 0.132 µM) | ≤ 0.03 mg/L | 0.06 mg/L (≈ 0.132 µM) | 0.06 mg/L (≈ 0.132 µM) | 0.12 mg/L (≈ 0.263 µM)
N[C@@H](C(=O)N[C@@H]1C(=O)N2C(C(=O)O)=C(Cl)CS[C@H]12)c1ccccc1 [CEFACLOR ANHYDROUS] | > 16 mg/L | > 16 mg/L | 8 mg/L (≈ 21.8 µM) | 128 mg/L (≈ 348 µM) | ≤ 1 mg/L | ≤ 1 mg/L | > 16 mg/L | > 16 mg/L | > 16 mg/L | > 16 mg/L | > 16 mg/L | > 16 mg/L
Cc1onc(-c2ccccc2)c1C(=O)N[C@@H]1C(=O)N2[C@@H]1SC(C)(C)[C@@H]2C(=O)O [OXACILLIN] | ≤ 0.25 mg/L | ≤ 0.25 mg/L | > 4 mg/L | > 4 mg/L | ≤ 0.25 mg/L | ≤ 0.25 mg/L | ≤ 0.25 mg/L | ≤ 0.25 mg/L | ≤ 0.25 mg/L | ≤ 0.25 mg/L | ≤ 0.25 mg/L | ≤ 0.25 mg/L
CC1(C)S[C@@H]2[C@H](NC(=O)[C@H](N)c3ccc(O)cc3)C(=O)N2[C@H]1C(=O)O [AMOXICILLIN] | > 256 mg/L | > 256 mg/L | 4 mg/L (≈ 10.9 µM) | > 256 mg/L | ≤ 2 mg/L | ≤ 2 mg/L | > 256 mg/L | > 256 mg/L | > 256 mg/L | > 256 mg/L | > 256 mg/L | > 256 mg/L
